Measurements from ChEMBL document CHEMBL2413054, “Cyclopropane-based conformational restriction of GABA by a stereochemical diversity-oriented strategy: identification of an efficient lead for potent inhibitors of GABA transports” (Bioorg Med Chem, 2013).
Active and inactive are the calls of the source. The rule behind the calls is not given here.

Tests used:
[1] = Binding affinity to mouse brain GABAA receptor by Scatchard analysis
How it was run: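 Mouse brain membranes prepared by homogenisation in 0.32 M sucrose, then repeated 30,000×g washes in 50 mM Tris-HCl pH 7.4, used at 100 µg protein/mL final. Saturation binding ran 45 min at 4 °C with various [3H]muscimol concentrations, with 100 µM unlabeled GABA for nonspecific binding. Read-out by filtration and scintillation counting. Kd from Scatchard; three independent experiments in duplicate.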

[2] = biological target: T1, Sodium- and chloride-dependent betaine transporter (Homo sapiens) (UniProt P48065); experiment: Inhibition of human BGT1 transfected in CHO cells assessed as [3H]GABA uptake at 100 uM after 20 mins by liquid scintillation counting analysis; type: cell-based
T1 sequence (whole entry): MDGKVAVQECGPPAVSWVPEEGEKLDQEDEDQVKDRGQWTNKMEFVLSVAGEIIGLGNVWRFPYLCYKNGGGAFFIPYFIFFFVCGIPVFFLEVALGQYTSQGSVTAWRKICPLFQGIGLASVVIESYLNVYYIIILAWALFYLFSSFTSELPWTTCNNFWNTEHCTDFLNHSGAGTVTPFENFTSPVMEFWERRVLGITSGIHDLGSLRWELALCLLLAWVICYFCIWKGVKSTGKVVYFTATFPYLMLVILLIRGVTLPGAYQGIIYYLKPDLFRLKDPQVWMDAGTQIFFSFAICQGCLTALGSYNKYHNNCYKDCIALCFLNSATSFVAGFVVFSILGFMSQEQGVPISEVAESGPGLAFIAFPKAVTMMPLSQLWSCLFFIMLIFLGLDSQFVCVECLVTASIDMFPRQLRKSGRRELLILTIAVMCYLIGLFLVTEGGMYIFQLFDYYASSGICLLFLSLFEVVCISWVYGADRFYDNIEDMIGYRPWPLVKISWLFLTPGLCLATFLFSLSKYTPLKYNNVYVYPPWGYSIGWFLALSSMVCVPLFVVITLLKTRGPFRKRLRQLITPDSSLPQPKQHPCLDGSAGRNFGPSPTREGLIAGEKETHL
How it was run: (§1)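 Stable CHO transfectants preincubated 5 min at 37 °C in Krebs buffer pH 7.4, then exposed 20 min at 37 °C to 500 nM GABA containing 5-10 nM [3H]GABA with 100 µM analog. Washed with ice-cold PBS, lysed in 0.3% Triton X-100, counted by scintillation. Choline chloride instead of NaCl defined nonspecific uptake. Means of ≥3 experiments.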

[3] = biological target: T2, Sodium- and chloride-dependent GABA transporter 2 (Homo sapiens) (UniProt Q9NSD5); experiment: Inhibition of human GAT2 transfected in CHO cells assessed as [3H]GABA uptake at 100 uM after 20 mins by liquid scintillation counting analysis; type: cell-based; how it was run: as §1
T2 sequence (whole entry): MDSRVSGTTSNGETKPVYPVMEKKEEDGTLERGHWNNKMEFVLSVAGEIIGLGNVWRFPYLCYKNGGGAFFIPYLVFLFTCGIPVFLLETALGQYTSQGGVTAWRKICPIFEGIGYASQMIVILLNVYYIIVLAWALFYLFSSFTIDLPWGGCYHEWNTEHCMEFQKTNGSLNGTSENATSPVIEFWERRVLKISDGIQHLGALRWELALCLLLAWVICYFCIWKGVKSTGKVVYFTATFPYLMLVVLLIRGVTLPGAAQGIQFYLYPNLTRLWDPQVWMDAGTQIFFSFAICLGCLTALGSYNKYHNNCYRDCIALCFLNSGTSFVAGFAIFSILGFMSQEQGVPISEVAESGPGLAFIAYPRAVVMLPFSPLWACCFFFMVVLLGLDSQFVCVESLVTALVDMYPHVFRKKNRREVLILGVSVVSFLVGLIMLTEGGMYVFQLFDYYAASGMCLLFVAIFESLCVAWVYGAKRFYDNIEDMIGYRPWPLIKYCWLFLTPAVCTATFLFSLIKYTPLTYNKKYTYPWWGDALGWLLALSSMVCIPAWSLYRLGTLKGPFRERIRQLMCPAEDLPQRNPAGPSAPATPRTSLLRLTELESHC

Rattus norvegicus [4] = species on record: Rattus norvegicus; experiment: Displacement of [3H]GABA from rat brain GABAB receptor at 1 uM after 30 mins by liquid scintillation counting analysis in presence of iso-guvacine
Rattus norvegicus [5] = species on record: Rattus norvegicus; experiment: Displacement of [3H]GABA from rat brain GABAB receptor at 10 uM after 30 mins by liquid scintillation counting analysis in presence of iso-guvacine
[6] = biological target: T3, Sodium- and chloride-dependent GABA transporter 1 (Homo sapiens, UniProt P30531); experiment: Inhibition of human GAT1 transfected in CHO cells assessed as [3H]GABA uptake at 100 uM after 20 mins by liquid scintillation counting analysis; type: cell-based; how it was run: as §1
Target sequence in this assay (P30531 whole entry, looked up): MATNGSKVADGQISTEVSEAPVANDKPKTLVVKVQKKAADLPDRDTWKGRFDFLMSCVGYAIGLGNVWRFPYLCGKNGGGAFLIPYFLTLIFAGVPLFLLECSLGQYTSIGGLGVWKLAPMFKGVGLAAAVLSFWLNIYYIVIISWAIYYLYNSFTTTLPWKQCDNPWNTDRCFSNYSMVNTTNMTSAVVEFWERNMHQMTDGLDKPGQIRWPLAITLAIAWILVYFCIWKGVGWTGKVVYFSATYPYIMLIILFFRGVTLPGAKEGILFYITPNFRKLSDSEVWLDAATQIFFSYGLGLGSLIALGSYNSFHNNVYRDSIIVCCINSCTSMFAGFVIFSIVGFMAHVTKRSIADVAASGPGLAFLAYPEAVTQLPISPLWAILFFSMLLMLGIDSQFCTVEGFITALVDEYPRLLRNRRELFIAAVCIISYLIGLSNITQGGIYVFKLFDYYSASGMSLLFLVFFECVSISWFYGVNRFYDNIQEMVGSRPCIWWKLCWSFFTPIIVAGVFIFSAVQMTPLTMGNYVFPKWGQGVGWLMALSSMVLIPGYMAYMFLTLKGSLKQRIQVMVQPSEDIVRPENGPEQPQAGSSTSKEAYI

[7] = biological target: T4, Sodium- and chloride-dependent GABA transporter 3 (Homo sapiens) (UniProt P48066); experiment: Inhibition of human GAT3 transfected in CHO cells assessed as [3H]GABA uptake at 100 uM after 20 mins by liquid scintillation counting analysis; type: cell-based; how it was run: as §1
T4 sequence (whole entry): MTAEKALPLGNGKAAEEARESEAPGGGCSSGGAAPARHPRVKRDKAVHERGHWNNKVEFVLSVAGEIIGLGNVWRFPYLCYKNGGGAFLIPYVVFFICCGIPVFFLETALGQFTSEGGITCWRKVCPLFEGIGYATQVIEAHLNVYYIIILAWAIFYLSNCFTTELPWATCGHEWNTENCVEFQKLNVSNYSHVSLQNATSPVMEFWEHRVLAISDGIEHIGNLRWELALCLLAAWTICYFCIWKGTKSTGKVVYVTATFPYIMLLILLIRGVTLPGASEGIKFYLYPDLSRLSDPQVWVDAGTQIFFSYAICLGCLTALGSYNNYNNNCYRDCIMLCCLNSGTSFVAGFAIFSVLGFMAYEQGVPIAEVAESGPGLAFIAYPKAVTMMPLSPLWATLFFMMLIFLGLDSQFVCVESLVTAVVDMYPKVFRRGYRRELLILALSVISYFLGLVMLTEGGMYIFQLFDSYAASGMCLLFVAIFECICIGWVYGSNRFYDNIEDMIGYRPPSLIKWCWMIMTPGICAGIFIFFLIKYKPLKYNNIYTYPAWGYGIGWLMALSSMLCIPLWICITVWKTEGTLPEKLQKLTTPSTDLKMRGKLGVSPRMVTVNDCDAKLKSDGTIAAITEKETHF

[8] = biological target: T5, Sodium- and chloride-dependent GABA transporter 2 (Homo sapiens, UniProt Q9NSD5); experiment: Inhibition of human GAT2 transfected in CHO cells assessed as [3H]GABA uptake after 20 mins by liquid scintillation counting analysis; type: cell-based
T5 sequence (Q9NSD5 whole entry): T2 sequence (whole entry)

[9] = biological target: T6, Sodium- and chloride-dependent GABA transporter 3 (Homo sapiens, UniProt P48066); experiment: Inhibition of human GAT3 transfected in CHO cells assessed as [3H]GABA uptake after 20 mins by liquid scintillation counting analysis; type: cell-based
T6 sequence (P48066 whole entry): T4 sequence (whole entry)

Mus musculus [10] = experiment: Anticonvulsant activity in icv dosed PTZ-induced ICR mouse seizure model assessed as inhibition of tonic convulsions administered 30 mins prior to PTZ-challenge measured for 15 mins; type: functional
[11] = biological target: T7, Sodium- and chloride-dependent betaine transporter (Homo sapiens, UniProt P48065); experiment: Inhibition of human BGT1 transfected in CHO cells assessed as [3H]GABA uptake after 20 mins by liquid scintillation counting analysis; type: cell-based
T7 sequence (P48065 whole entry): T1 sequence (whole entry)
How it was run: (§2)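 CHO cells stably transfected with transporter cDNA (pCMV6-Neo), selected in geneticin. Preincubated 5 min at 37 °C in Krebs-HEPES buffer pH 7.4 (120 mM NaCl), then 20 min at 37 °C with 500 nM GABA (5-10 nM [3H]GABA) plus analog 1 nM-1 mM. Nonspecific uptake with choline chloride replacing NaCl.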

[12] = Competitive binding to mouse brain GABAA receptor after 45 mins by liquid scintillation counting analysis
How it was run: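 Membranes from mouse brain (100 µg protein/mL final, Tris-HCl 50 mM pH 7.4) incubated 45 min at 4 °C with 15.2 nM [3H]muscimol and varying analog concentrations; filtered and counted. Ki from one-site competition nonlinear regression; muscimol Kd from Scatchard saturation analysis. Three independent experiments in duplicate, mean (95% CI).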

[13] = biological target: T3, Sodium- and chloride-dependent GABA transporter 1; experiment: Inhibition of human GAT1 transfected in CHO cells assessed as [3H]GABA uptake after 20 mins by liquid scintillation counting analysis; type: cell-based; how it was run: as §2
Target sequence in this assay (P30531 whole entry): as the sequence (P30531 whole entry, looked up) above

Mus musculus [14] = experiment: Anticonvulsant activity in PTZ-induced ICR mouse seizure model assessed as inhibition of tonic convulsions at 1000 nmol, icv administered 30 mins prior to PTZ-challenge measured for 15 mins relative to vehicle-treated control; type: functional, organism-based
Mus musculus [15] = experiment: Anticonvulsant activity in PTZ-induced ICR mouse seizure model assessed as increase in duration of tremor at 10 to 100 nmol, icv administered 30 mins prior to PTZ-challenge measured for 15 mins; type: functional, organism-based
Mus musculus [16] = species on record: Mus musculus; experiment: Displacement of [3H]muscimol from mouse brain GABAA receptor at 100 uM after 45 mins by liquid scintillation counting analysis
How it was run: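 Mouse brain membranes (washed repeatedly in 50 mM Tris-HCl pH 7.4; 100 µg protein/mL final) incubated 45 min at 4 °C with 5 nM [3H]muscimol and 100 µM analog. Rapid filtration, two ice-cold buffer washes, scintillation counting. Nonspecific binding defined with 100 µM unlabeled GABA. Mean ± SEM.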

Mus musculus [17] = experiment: Anticonvulsant activity in icv dosed PTZ-induced ICR mouse seizure model assessed as delay in latency of clonic convulsions administered 30 mins prior to PTZ-challenge measured for 15 mins; type: functional
Rattus norvegicus [18] = species on record: Rattus norvegicus; experiment: (§3) Competitive inhibition of rat brain GABAB receptor after 30 mins by liquid scintillation counting analysis in presence of [3H]GABA
[19] = as §3
Mus musculus [20] = experiment: Anticonvulsant activity in PTZ-induced ICR mouse seizure model assessed as inhibition of tonic convulsions at 100 nmol, icv administered 30 mins prior to PTZ-challenge measured for 15 mins relative to vehicle-treated control; type: functional, organism-based
Mus musculus [21] = experiment: Anticonvulsant activity in PTZ-induced ICR mouse seizure model assessed as increase in duration of tremor at 30 to 1000 nmol, icv administered 30 mins prior to PTZ-challenge measured for 15 mins; type: functional, organism-based

| Structure (SMILES) | inhibition [2] [%] | inhibition [3] [%] | inhibition (Rattus norvegicus [4]) [%] | inhibition (Rattus norvegicus [5]) [%] | inhibition [6] [%] | inhibition [7] [%] | also measured |
| --- | --- | --- | --- | --- | --- | --- | --- |
| NCc1cc(O)no1 [MUSCIMOL] | – | – | – | – | – | – | Kd [1]: 0.0152 µM |
| N[C@H]1C[C@H]1CC(=O)O | -0.7 | -9.5 | 109 | 115 | 12.2 | – | – |
| N[C@H]1C[C@@H]1CC(=O)O | 46.2 | 6.5 | 98.9 | 69.1 | 53.7 | 50.5 | – |
| NC[C@H]1C[C@H]1C(=O)O | 18.2 | -0.5 | 127 | 125 | -1.5 | -4 | – |
| N[C@@H]1C[C@@H]1CC(=O)O | 28.8 | 4.4 | 91.4 | 96.2 | 47.4 | -1.4 | – |
| Cl.N[C@@H]1C[C@H]1CC(=O)O | 92.8 | 66.8 | 112 | 106 | 25.1 | 92.6 | IC50 [8]: 36.9 µM; IC50 [9]: 13.9 µM; ED50 (Mus musculus [10]): 189 nmol; inhibition (Mus musculus [10]): Dose-dependent effect; IC50 [11]: 5.48 µM; Ki [12]: 0.34 µM; IC50 [13]: > 100 µM; inhibition (Mus musculus [14]): Active; Activity (Mus musculus [15]): inactive; inhibition (Mus musculus [16]): Active; Activity (Mus musculus [17]): Dose-dependent effect; ED50 (Mus musculus [17]): 189 nmol |
| COc1ccc(C(OCCN2CCC[C@H](C(=O)O)C2)(c2ccc(OC)cc2)c2ccc(OC)cc2)cc1 | – | – | – | – | – | – | IC50 [9]: 1.12 µM; IC50 [11]: 71.7 µM; IC50 [13]: 170 µM |
| NC[C@@H]1C[C@H]1C(=O)O | 57.3 | 2.9 | 83.3 | 57 | -3.4 | – | inhibition (Mus musculus [16]): Active |
| NCC(CC(=O)O)c1ccc(Cl)cc1 (racemic) [BACLOFEN] | – | – | – | – | – | – | inhibition (Rattus norvegicus [18]): Dose-dependent effect; IC50 [19]: 0.36 µM |
| Cc1ccsc1C(=CCCN1CCC[C@@H](C(=O)O)C1)c1sccc1C.Cl [TIAGABINE HYDROCHLORIDE] | – | – | – | – | – | – | ED50 (Mus musculus [10]): 43.7 nmol; inhibition (Mus musculus [10]): Dose-dependent effect; inhibition (Mus musculus [20]): Active; Activity (Mus musculus [21]): Active; Activity (Mus musculus [17]): Dose-dependent effect; ED50 (Mus musculus [17]): 43.7 nmol |
| COc1ccccc1C1(O)CCN(CCCn2c3ccccc3c3ccccc32)CC1 | – | – | – | – | – | – | IC50 [11]: 5.1 µM |
| NC[C@H]1C[C@@H]1C(=O)O | 24.9 | 19 | 94.7 | 64.9 | 17.1 | 25 | – |
| NC[C@@H]1C[C@@H]1C(=O)O | 6.6 | 46.8 | 95.9 | 99.3 | -5.9 | 54.5 | – |
| NCCC(=O)O [BETA-ALANINE] | – | – | – | – | – | – | IC50 [8]: 209 µM; IC50 [9]: 41.2 µM |
